An excerpt weighted towards active compounds, which were near 2.2% of everything screened.
APJ antag: blocks the human apelin receptor APJ; P35414; CHO-K1 APJ beta-arrestin complementation, luminescence; inhibition, % at 20 µM; 0.32% of 330,000 active;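 active means inhibition above about 40% at 20 µM, limit read from the data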;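 further: cells challenged with 10 nM apelin-13 agonist together with compound; plate controls were apelin-13 plus DMSO wells for no effect and DMSO wells lacking apelin-13 for full effect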
Target sequence (P35414 whole entry, looked up): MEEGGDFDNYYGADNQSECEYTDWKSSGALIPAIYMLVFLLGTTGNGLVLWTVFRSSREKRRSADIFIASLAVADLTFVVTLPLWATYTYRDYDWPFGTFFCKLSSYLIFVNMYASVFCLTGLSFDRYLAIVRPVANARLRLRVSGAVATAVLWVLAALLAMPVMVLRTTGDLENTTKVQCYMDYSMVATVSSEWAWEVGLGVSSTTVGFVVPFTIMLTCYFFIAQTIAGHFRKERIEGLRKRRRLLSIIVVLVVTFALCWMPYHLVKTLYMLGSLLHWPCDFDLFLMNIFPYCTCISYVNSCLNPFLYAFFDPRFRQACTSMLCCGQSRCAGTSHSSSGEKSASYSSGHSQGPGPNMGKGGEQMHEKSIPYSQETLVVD
APJ ag: agonists of human APJ apelin receptor; P35414; CHO-K1 APJ PathHunter beta-arrestin, luminescence; 0% DMSO wells, 100% apelin; activation, % at 20 µM; 0.11% of 330,000 active; AID 2520;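 active means activation more than six SD over the plate average, tested at 20 µM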;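 further: 0% = DMSO alone and 100% = apelin-13 at 10 nM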
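Assay system – PathHunter CHO-K1 APJ (AGTRL-1) beta-arrestin reporter cells · Compound – one dose, 20 µM compound, 1% DMSO · Timing – compound 90 min 25 °C, reagent 1 h · Measured by – luminescence from split beta-galactosidase complementation, Galacton Star/Emerald II substrate · Measure – beta-arrestin recruitment to APJ as agonist activity, luminescent signal · Benchmarks – DMSO vs Apelin-13 10 nM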
CCR6 antagonist: CCR6 (human) receptor antagonism; inhibition, % at 20 µM; AID 493098; P51684; CHO-K1 CCR6 PathHunter beta-arrestin, luminescence, CCL20-stimulated; 0.49% of 340,000 active;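 active means compounds whose inhibition of the agonist-driven luminescence signal at 20 µM reaches about 50%, limit read from the data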;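 further: cells stimulated with CCL20 at 14 nM final; plate controls were DMSO with CCL20 for no effect and DMSO without agonist for full effect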
EBI2 antag: blocks human EBI2 receptor beta-arrestin signaling | EBI2 beta-arrestin recruitment, luminescence, 7a,25-OHC stimulated | inhibition, % at 5 µM | 0.81% of 360,000 active | AID 651636; in the data active means inhibition above about 38%;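 further: enzyme fragment complementation signal reports receptor beta-arrestin coupling in cells; 0% = agonist plus DMSO wells and 100% = wells without agonist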
CXCR6 inh: inhibitors of human CXCR6 receptor | 0.36% of 360,000 active | inhibition, % at 20 µM | O00574 | CHO-K1 PathHunter CXCR6 beta-arrestin, luminescence; in the data active means inhibition above about 34%, passing the limit was not always enough;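 further: antagonist mode with CXCL16 agonist at 10 nM final; 0% = 10 nM CXCL16 with DMSO and 100% = unstimulated wells without agonist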
HTR2A ag: agonists of mouse serotonin 5-HT2A receptor (HTR2A) | P35363 | CHO-K1 mHTR2A beta-arrestin complementation, luminescence; percent of 30 µM serotonin response | activation, % at 7.6 µM | 0.66% of 360,000 active | AID 624169;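 active means activation above a run cutoff, the mean activation of all tested compounds plus 3 SD, cut at about 14% in these data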;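 further: 0% = plate median of compound wells and 100% = 30 µM serotonin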
EBI2 antag conf: confirmation of human EBI2 receptor antagonists; shares compounds with EBI2 antag; EBI2 beta-arrestin luminescence, 7a,25-OHC antagonism; inhibition, % at 5 µM; 29% of 2,400 active;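 active means inhibition of at least 50%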
EBI2 ag: counter-screen for EBI2 antagonists: EBI2 agonist activity. AID 652000. shares compounds with EBI2 antag. 2,400 tested, under 10 active. activation, % at 5 µM. EBI2-expressing cells, agonist mode, luminescence, 60 min; 0% vehicle, 100% 7α,25-dihydroxycholesterol control;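 active means activation of at least 50%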
bGal cs: beta-galactosidase inhibition counter-screen. shares compounds with EBI2 antag. purified beta-galactosidase, luminescent Galacton Star, 15 min. inhibition, % at 5 µM. 1% of 2,400 active. AID 652176;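 active means replicate-average signal at least 3 plate SD below neutral wells, shown as high inhibition, flagging enzyme-inhibiting false positives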;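 further: 0% = DMSO wells with enzyme and 100% = wells lacking enzyme; higher means stronger loss of beta-gal luminescence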
Starred values were filed as active, the others as inactive; x = not tested or not shown.

SMILES	APJ antag	APJ ag	CCR6 antagonist	EBI2 antag	CXCR6 inh	HTR2A ag	EBI2 antag conf	EBI2 ag	bGal cs
COc1ccc(OCC(O)CNC(=O)c2ccc(OC)cc2)cc1 (stereo not given)	9	-1	12	21	4	2	x	x	x
CC1(C(=O)NS(=O)(=O)c2ccccc2Cl)CCN1C(=O)CCC1CCCC1 (stereo not given)	x	x	x	-5	-2	4	x	x	x
CCN(CC)c1ccc(/C=N/NC(=O)c2nnn(-c3nonc3N)c2CN(C)C2CCCCC2)cc1	x	x	x	27	12	2	x	x	x
Cc1ccc(SCCNC(=O)CN(c2ccc3c(c2)OCO3)S(C)(=O)=O)cc1	1	2	-8	71*	4	-5	58*	1	5
COc1ccc(C(NC(=O)C2CCN(CCOc3ccc(Cl)cc3Cl)CC2)c2cccs2)cc1 (stereo not given)	x	x	x	3	-6	-3	x	x	x
Cc1nc(NC(=O)CSc2nc3cccnc3n2C2CCCCC2)sc1C	18	-1	2	4	11	4	x	x	x
CC1=CC(=O)C=C(C)C1=NOS(=O)(=O)c1ccccc1	x	x	-15	-7	18	-10	x	x	x
FC(F)(F)Oc1ccccc1C(c1nnnn1-c1ccc2c(c1)OCCO2)N1CCN(C/C=C/c2ccccc2)CC1 (stereo not given)	x	x	x	81*	21	-5	56*	1	4
COc1ccc(Br)cc1CN(C)CC(O)COc1ccc(Br)cc1 (stereo not given)	12	-1	10	91*	-7	-7	59*	-1	-12
CCOC(=O)[C@]12CCC=C1N(Cc1ccc3c(c1)OCO3)C(=O)[C@H](CC(=O)NCc1cccs1)C2	x	x	x	-5	-1	0	x	x	x
O=C1c2ccccc2C(c2nc3ccccc3[nH]2)N1Cc1ccco1 (stereo not given)	x	x	x	1	0	3	x	x	x
O=C(/C=C1\NC2(CCCC2)Cc2ccccc21)N1CCOCC1	-1	-4	28	-17	12	-1	x	x	x
Fc1ccc(-c2nc3c4ccccc4ccn3c2Cc2ccccc2)cc1	x	x	x	-9	5	-2	x	x	x
COC(=O)[C@@]12C[C@@H](CC(=O)N3CCN(C(=O)c4ccco4)CC3)C(=O)N(Cc3cccc4ccccc34)C1=CCC(C)(C)C2	x	x	x	12	x	-4	x	x	x
Cc1ccc(C(=O)COC(=O)CN2C(=O)C3C4CCC(C4)C3C2=O)cc1C (stereo not given)	8	-7	-5	4	0	-3	x	x	x
O=C(Nc1nccs1)C(Br)C(Br)c1ccccc1 (stereo not given)	15	1	12	-10	-11	6	x	x	x
COc1ccccc1CNC(=O)C[C@@H]1CC[C@H]2[C@@H](COC[C@H](O)CN2Cc2ccccc2)O1	x	x	x	-6	x	1	x	x	x
CC1CC(C)CN(c2ncc3c(n2)CC(c2ccccc2Cl)CC3=O)C1 (stereo not given)	12	-5	22	40	18	3	x	x	x
O=C(/C=C/c1cccc([N+](=O)[O-])c1)N1CCN(Cc2ccc3c(c2)OCO3)CC1	6	3	0	50*	-11	-2	31	1	0
CCOC(=O)N1CCN(C(=O)C[C@@H]2C[C@@]3(C(=O)OC)CCCCC=C3N(Cc3cccc4ccccc34)C2=O)CC1	x	x	x	-4	6	-1	x	x	x
O[C@@H]1CN(Cc2cccs2)[C@@H](c2ccccc2)C[C@H]1n1cc(C2CC2)nn1	x	x	x	-9	-1	6	x	x	x
Cc1ccc(C(=O)N2CCC(C(=O)c3ccc(Cl)cc3)CC2)cc1	4	-2	5	61*	5	-1	41	1	12
COc1ccc(N2CCN(C(=O)c3csc4ccccc34)CC2)cc1	9	-4	15	53*	-2	3	39	0	10
CC1CC(C)CN(S(=O)(=O)c2ccc(C(=O)N3CCN(c4ccccc4)CC3)cc2)C1 (stereo not given)	13	2	-15	57*	3	2	28	0	-10
Cc1nccn1CCC(=O)NC1CC(C)(C)Cc2c1cnn2-c1ccccc1 (stereo not given)	x	x	x	-14	-3	2	x	x	x
SMILES	APJ antag	APJ ag	CCR6 antagonist	EBI2 antag	CXCR6 inh	HTR2A ag	EBI2 antag conf	EBI2 ag	bGal cs
c1cnc2c(-c3ccc4nccn4c3)cccc2c1	x	x	x	-1	-6	3	x	x	x
COc1ccc(C2=CC(=O)CC(c3ccc(F)cc3)C2)cc1 (stereo not given)	-1	-7	14	40	4	-2	x	x	x
CCC(CC)C(=O)N(C)c1c(C)nc2c(OCCC3CCCCC3)cccn12	x	x	x	29	19	-5	x	x	x
Cc1ccc(NC(=O)C2=CCN(S(=O)(=O)c3ccc(F)cc3)CC2)cc1	-10	-2	-6	47*	-4	-2	37	0	0
CCN1CCN(c2ccc(S(=O)(=O)N3CCOCC3)cc2NC(=O)/C=C/c2ccc(C)cc2)CC1	16	-5	17	94*	10	-9	91*	1	4
CCOc1ccc(C2=CC(=O)C[C@H](c3ccc(OC)cc3)C2)cc1	-5	-1	3	77*	-4	-2	48	-1	-7
COc1ccc(N(CC(=O)NCCSCc2ccc(C)cc2)S(=O)(=O)c2ccccc2)cc1	-16	3	0	73*	-3	-10	47	1	1
Cn1ccc2ccc(C3=CC(=O)C[C@H](c4ccc(F)cc4)C3)cc21	27	-3	6	55*	7	-1	48	-1	-3
COc1ccc(C(=O)N2CCN(c3nc(C4CC4)nc4sc(C)c(C)c34)CC2)cc1	-1	-2	9	49*	6	2	19	0	1
COc1cccc(/C=C/C(=O)c2ccc(NS(=O)(=O)c3ccc(C)cc3)cc2)c1	16	-3	23	62*	16	-8	45	0	6
COc1ccccc1N(CC(=O)NCCSc1ccccc1)S(C)(=O)=O	-2	-1	-3	30	4	-6	x	x	x
O=C1NN(c2cccc(Br)c2)C(=O)/C1=C\c1ccc(O)cc1	23	-7	27	2	3	2	x	x	x
O=C(NCCc1c[nH]c2ccccc12)C(=O)NCC(c1ccco1)N1CCN(c2ccc(F)cc2)CC1 (stereo not given)	-17	-3	20	41*	5	7	25	0	-6
